From publication PMC3423201 (Molecular cancer therapeutics, 2011)
Like-named read-outs stand apart in the source and are kept apart here.

Assays:
[1] = target: T1, AMACR (Homo sapiens, UniProt Q9UHK6); experiment: Pre-incubation of AMACR with cysteine specific reagents, with or without ebselen; format: biochemical; conditions: 20 mM dithithreitol, 5 mM tributylphosphine, 15 mM iodoacetamide
T1 sequence (Q9UHK6 1-382): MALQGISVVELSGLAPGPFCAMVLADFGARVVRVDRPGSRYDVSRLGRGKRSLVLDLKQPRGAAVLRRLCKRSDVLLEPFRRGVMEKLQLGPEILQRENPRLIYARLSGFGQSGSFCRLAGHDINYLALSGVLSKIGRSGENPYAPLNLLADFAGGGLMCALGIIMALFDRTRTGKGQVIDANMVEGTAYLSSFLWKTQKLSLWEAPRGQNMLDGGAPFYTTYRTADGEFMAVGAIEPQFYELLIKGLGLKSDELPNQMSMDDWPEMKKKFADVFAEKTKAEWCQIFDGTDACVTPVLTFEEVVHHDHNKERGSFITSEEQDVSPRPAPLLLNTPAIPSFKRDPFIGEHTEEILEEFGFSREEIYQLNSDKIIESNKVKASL

[2] = target: T2, AMACR-MBP (Homo sapiens, UniProt Q9UHK6); experiment: Kinetic parameters; format: biochemical; conditions: 0.3 μM AMACR-MBP, 37°C, ± SEM
T2 sequence (Q9UHK6 1-382): T1 sequence (Q9UHK6 1-382)
Summary of the method: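 Reactions of 185 μL held 0.3 μM AMACR-MBP in Na/K/Pi pH 7.25 with BSA at 37°C. [2,3-3H]Pri-CoA was used at 1–400 μM (twelve levels), all at 60 Ci/mol, and reactions were started with enzyme. Aliquots of 20 μL were taken at 0–900 s and quenched in 2 M HCl, with no-enzyme backgrounds at each time point. Aliquots were processed by SPE/scintillation, DPM were converted to rates, and rates were fitted directly to Michaelis-Menten.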

[3] = target: T2, AMACR-MBP; experiment: High-throughput screen for AMACR inhibitors; format: biochemical; conditions: for inhibition at 100 µM: read-out: inhibition (decrease of fractional activity) in HTS
Summary of the method: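 Recombinant AMACR-MBP was expressed in E. coli TB1, purified on a maltose column and dialysed into 100 mM Na/K/Pi pH 7.25. Enzyme (0.3 μM) was incubated with 100 μM test compound (1% DMSO) and 150 μM [2,3-3H]Pri-CoA (60 Ci/mol) in buffer with 0.125 mg/mL BSA for 30 min at 37°C. Reactions were acid-quenched, neutralised and passed through C18 SPE, and released 3H2O was scintillation-counted. Fractional activity was calculated against each row's no-inhibitor control after no-enzyme background subtraction; <0.8 was flagged as a hit.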

[4] = neuroprotective doses, 300 mg/day, oral; ref [44], [46]; cited from earlier work
[5] = system: LNCaP; experiment: In-vitro LD50, alamarBlue viability, LNCaP; format: cell-based, human; conditions: 48 hours
Summary of the method: (§1)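 Cells were plated at 10,000 per well in triplicate and allowed to attach overnight. Medium was replaced with test compound (0–500 μM or 0–400 μM depending on compound) for 48 h. Cells were then incubated with alamarBlue for 4 h and fluorescence read at 544 ex/590 em. After media-only background subtraction, viability was expressed as a percent of the vehicle control. LD50 came from a 4-parameter variable-slope fit with the bottom constrained to zero.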

[6] = target: T2, AMACR-MBP; experiment: Kitz-Wilson analysis of time-dependent inactivation; format: biochemical; conditions: for KI (inactivation): 37°C, Kitz-Wilson transformation
Summary of the method: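 Inactivation mixtures at 37°C contained test compound at a series of concentrations and 5 μM AMACR-MBP, started with enzyme. At timed points from zero, 2 μL was diluted 50-fold into buffer with 150 μM [2,3-3H]Pri-CoA (100 nM final enzyme) and reacted for 30 min, then SPE/scintillation. Activity remaining was expressed versus time-matched no-inhibitor controls. T1/2 was regressed against 1/[I], giving kinact = ln2/y-intercept and KI(inact) = −1/x-intercept.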

[7] = system: prostate cancer cell lines (LAPC4/LNCaP/PC3) compared to WPMY1; format: cell-based, human; conditions: highest vs lowest AMACR expressor
Summary of the method: as §1

[8] = Mode of cell death; format: cell-based; conditions: Supplementary Figure S7
[9] = target: T2, AMACR-MBP; experiment: AMACR inhibitor IC50 determination; format: biochemical
Summary of the method: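 Run as the plate screen (0.3 μM AMACR-MBP, 100 μM [2,3-3H]Pri-CoA, SPE and scintillation read-out), adding enzyme last. Test compound was dosed at 1–1000 μM, extended to 1–750 nM for selected compounds, from 100% DMSO stocks, giving 2–6% DMSO, in triplicate. Fractional activity was fitted by 3-parameter log(inhibitor)-response regression.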

[10] = system: LAPC4; experiment: In-vitro LD50, alamarBlue viability, LAPC4; format: cell-based, human; conditions: LAPC4, 48 hours
Summary of the method: as §1

[11] = system: PC3; experiment: In-vitro LD50, alamarBlue viability, PC3; format: cell-based, human; conditions: PC3, 48 hours
Summary of the method: as §1

[12] = system: WPMY1; experiment: In-vitro LD50, alamarBlue viability, WPMY1; format: cell-based, human; conditions: WPMY1, 48 hours
Summary of the method: as §1

[13] = target: T2, AMACR-MBP; experiment: Effect of pre-incubation time on ebselen inhibition; format: biochemical

SMILES: O[C@@H](CS)[C@@H](O)CS (racemic) [DTT, dithithreitol]
- effect of pre-incubation with cysteine specific reagent on AMACR-MBP activity [1]: does not abrogate AMACR-MBP activity

SMILES: CC(C)CCCC(C)CCCC(C)CCCC(C)C(=O)SCCNC(=O)CCNC(=O)[C@H](O)C(C)(C)COP(=O)(O)OP(=O)(O)OC[C@H]1O[C@@H](n2cnc3c(N)ncnc32)[C@H](O)[C@@H]1OP(=O)(O)O (some centres unmarked) [[2,3-^3H] Pri-CoA, [2,3-^3H] pristanoyl coenzyme A]
- Km [2]: 85.6 ± 17.1 µM

SMILES: Nc1c(/N=N/c2ccc(-c3ccc(/N=N/c4cc(S(=O)(=O)O)c5ccccc5c4N)cc3)cc2)cc(S(=O)(=O)O)c2ccccc12 [Congo Red, congo red]
- inhibition at 100 µM [3]: ≥ 20%

SMILES: NC(=O)CI [IAA, iodoacetamide]
- effect of pre-incubation with cysteine specific reagent on AMACR-MBP activity [1]: does not abrogate AMACR-MBP activity

SMILES: O=c1c2ccccc2[se]n1-c1ccccc1 [ebselen]
- tolerability in clinical trials [4]: well tolerated
- LD50 [5]: 71.96 ± 1.106 µM
- mode of inhibition [6]: irreversible inactivators
- KI (inactivation) [6]: 24 µM
- difference in LD50 between LNCaP and WPMY1 [7]: 5 fold
- type of cell death induced [8]: necrotic cell death
- IC50 [9]: 2.79 µM
- LD50 [10]: 98.43 ± 1.038 µM
- LD50 [11]: 332.3 ± 1.015 µM
- LD50 [12]: 467.1 ± 1.017 µM
- fractional activity of AMACR-MBP ([13]; no pre-incubation (enzyme initiated)): ~ 50%
- fractional activity of AMACR-MBP ([13]; pre-incubation time of ≥ 5 minutes (substrate initiated)): just above background
- inhibition at 100 µM [3]: ≥ 20%

SMILES: Cc1cc(O)c(-c2cc(O)c(C)cc2O)cc1O [DMPMB, 2-(2,5-dihydroxy-4-methylphenyl)-5-methyl benzene-1,4-diol]
- LD50 [5]: 116.9 ± 1.033 µM
- mode of inhibition [6]: irreversible inactivators
- KI (inactivation) [6]: 24.3 µM
- type of cell death induced [8]: necrotic cell death
- LD50 [10]: 58.78 ± 1.058 µM
- LD50 [11]: 101.1 ± 1.034 µM
- LD50 [12]: 117.6 ± 1.011 µM

SMILES: O=C1c2c(O)ccc(O)c2C(=O)c2c(NCCNCCO)ccc(NCCNCCO)c21 [mitoxantrone]
- inhibition of AMACR-MBP detected in library screen ([3]; 100 μM, both JHDL and NCI/DTP libraries): inhibition of AMACR-MBP

SMILES: CSc1nc(=S)c2[nH]c(=S)[nH]c2[nH]1 [MSDTP, 2-methylsulfanyl-7,9-dihydro-3H-purine-6,8-dithione]
- mode of inhibition [6]: covalent inactivators

SMILES: CCCCP(CCCC)CCCC [TBP, tributylphosphine]
- effect of pre-incubation with cysteine specific reagent on AMACR-MBP activity [1]: does not abrogate AMACR-MBP activity

SMILES: [3H]C(CCC(C)CCCC(C)CCCC(C)C)C([3H])(C)C(=O)SCCNC(=O)CCNC(=O)[C@H](O)C(C)(C)COP(=O)(O)OP(=O)(O)OC[C@H]1O[C@@H](n2cnc3c(N)ncnc32)[C@H](O)[C@@H]1OP(=O)(O)O (some centres unmarked) [[2,3-^3H] Pri-CoA, [2,3-^3H] pristanoyl coenzyme A]
- Vmax [2]: 294.9 ± 21.10 pmol/min

SMILES: O=C1c2ccccc2[Se](=O)N1c1ccccc1 (centres unmarked) [ebselen oxide]
- IC50 ([9]; 100 μM [2,3-3H]Pri-CoA, 0.3 μM AMACR-MBP, enzyme initiated): 0.8 µM
